Experiments:
[1] = biological target: T1, Cannabinoid receptor 1 (Homo sapiens, UniProt P21554); test: biochemical; type: cell-based, CHO
[2] = biological target: T1, Cannabinoid receptor 1; test: Effective concentration against human recombinant cannabinoid receptor type 1 expressed in Chinese Hamster Ovary (CHO) cells; type: cell-based
In short: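 Functional assay on recombinant human CB1 receptor expressed in CHO cells, run in the presence of forskolin.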

[3] = Normalised area under the concentration time curve in rat; type: ADME
In short: (§1)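 Male Sprague–Dawley rats dosed 1.0 mg/kg iv via an implanted cannula (n = 1 or 2) and 2.0 mg/kg po by gavage (n = 3). Both doses were formulated at 1 mg/mL in TWEEN 80:EtOH:water (10:23:67). Plasma drug levels were measured by LC–MS/MS after protein precipitation, and PK parameters were derived. AUC was normalised to dose.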

[4] = Oral bioavailability in rat; type: ADME, organism-based; settings: in vivo
In short: as §1

[5] = Half life in rat; type: ADME; settings: in vivo
In short: as §1

[6] = Plasma clearance in rat; type: ADME, organism-based; settings: read-out: Clp
In short: as §1

[7] = Volume distribution at steady state in rat; type: ADME, organism-based; settings: in vivo, read-out: Vdss
In short: as §1

[8] = Brain-to-plasma ratio after 1 hr in rat; type: ADME
In short: (§2)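 Male Sprague-Dawley rats given 1.0 mg/kg iv by tail vein, formulated at 1 mg/mL in TWEEN 80:EtOH:water (10:23:67). Sampled at 0.25, 1, 2 and 4 h (n = 3 per time point). Plasma and brain levels measured by LC–MS/MS and expressed as the brain/plasma ratio.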

[9] = Brain-to-plasma ratio after 2 hrs in rat; type: ADME
In short: as §2

[10] = (§3) Brain-to-plasma ratio after 4 hrs in rat; type: ADME
In short: as §2

[11] = Brain-to-plasma ratio after 0.25 hrs in rat; type: ADME
In short: as §2

[12] = as §3; type: ADME, cell-free; settings: read-out: B/P
In short: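 Male Sprague-Dawley rats were given 1.0 mg/kg iv via the tail vein, formulated at 1 mg/mL in TWEEN 80:EtOH:water (10:23:67). Three rats were used at each time point (0.25, 1, 2 and 4 h). Brain and plasma concentrations were measured by LC–MS/MS, and the brain-to-plasma ratio was taken at each time.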

T1 sequence (P21554 whole entry): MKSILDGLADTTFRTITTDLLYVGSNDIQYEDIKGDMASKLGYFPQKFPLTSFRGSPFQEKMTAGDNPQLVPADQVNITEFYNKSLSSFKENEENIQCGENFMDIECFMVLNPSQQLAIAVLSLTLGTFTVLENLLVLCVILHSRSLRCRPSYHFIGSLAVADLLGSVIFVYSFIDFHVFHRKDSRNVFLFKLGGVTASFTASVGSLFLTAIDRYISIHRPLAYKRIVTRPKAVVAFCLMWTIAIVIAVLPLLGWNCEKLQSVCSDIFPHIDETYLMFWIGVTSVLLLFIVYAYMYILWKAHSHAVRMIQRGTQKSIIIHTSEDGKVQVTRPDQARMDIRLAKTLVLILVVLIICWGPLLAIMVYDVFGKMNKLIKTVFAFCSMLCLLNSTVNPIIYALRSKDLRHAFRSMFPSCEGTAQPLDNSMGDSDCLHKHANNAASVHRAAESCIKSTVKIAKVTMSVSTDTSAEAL

IC50 [1] [nM]	Compound	also measured
470	O=C(NN1CCCCC1)c1nc(-c2ccc(Cl)cc2)c(-c2ccc(Cl)cc2Cl)o1	
80	O=C(NC1CCCCC1)c1nc(-c2ccc(Cl)cc2Cl)c(-c2ccc(Cl)cc2)o1	
19000	Cn1c(C(=O)N2CCCCC2)nc(-c2ccccc2)c1-c1ccccc1	
200	O=C(NN1CCCCC1)c1nc(-c2ccc(Cl)cc2Cl)c(-c2ccc(Cl)cc2Cl)o1	
190	Cn1c(C(=O)NN2CCCCC2)nc(-c2ccc(Cl)cc2)c1-c1ccc(Cl)cc1Cl	
1000	O=C(NC1CCCCC1)c1nc(-c2ccc(Cl)cc2)c(-c2ccc(Cl)cc2Cl)o1	
450	Cn1c(C(=O)NC2CCCCC2)nc(-c2ccc(Cl)cc2)c1-c1ccc(Cl)cc1	EC50 [2]: 500 nM
900	Cn1c(C(=O)NC(C)(C)C)nc(-c2ccc(Cl)cc2)c1-c1ccc(Cl)cc1	
16	Cn1c(C(=O)NN2CCCCC2)nc(-c2ccc(Cl)cc2Cl)c1-c1ccc(Cl)cc1Cl	
500	O=C(NC1CCCCC1)c1nc(-c2ccc(Cl)cc2)c(-c2ccc(Cl)cc2)o1	
6000	O=C(NN1CCCCC1)c1nc(-c2ccc(Cl)cc2)c(-c2ccc(Cl)cc2)[nH]1	
6.1	Cn1c(C(=O)NN2CCCCC2)nc(-c2ccc(Cl)cc2Cl)c1-c1ccc(Cl)cc1	AUC nom [3]: 1.3 µM·kg·h/mg; bioavailability [4]: 50%; half-life [5]: 2.4 h; EC50 [2]: 5 nM; Kp at 4 h [12]: 3.4; clearance [6]: 28 mL/min/kg; Vd [7]: 3.7 L/kg; Kp at 1 h [8]: 3.6; Kp at 2 h [9]: 2.9; Kp at 0.25 h [11]: 3
260	Cn1c(C(=O)NN2CCCCC2)nc(-c2ccc(Cl)cc2)c1-c1ccc(Cl)cc1	EC50 [2]: 100 nM
260	O=C(NN1CCCCC1)c1nc(-c2ccc(Cl)cc2Cl)c(-c2ccc(Cl)cc2)o1	
60	Cn1c(C(=O)Nc2ccccc2)nc(-c2ccc(Cl)cc2Cl)c1-c1ccc(Cl)cc1	

Compound	IC50 [1] [nM]	also measured
Cn1c(C(=O)N2CCCCC2)nc(-c2ccc(Cl)cc2)c1-c1ccc(Cl)cc1	1100	
Cn1c(C(=O)NN2CCCCC2)nc(-c2ccccc2)c1-c1ccccc1	1900	
Cn1c(C(=O)NC2CCCC2)nc(-c2ccc(Cl)cc2Cl)c1-c1ccc(Cl)cc1	17	
CCn1c(C(=O)NC2CCCCC2)nc(-c2ccc(Cl)cc2Cl)c1-c1ccc(Cl)cc1	4.1	
Cn1c(C(=O)NC2CCCCC2)nc(-c2ccc(Cl)cc2Cl)c1-c1ccc(Cl)cc1	4	AUC nom [3]: 1.8 µM·kg·h/mg; bioavailability [4]: 30%; half-life [5]: 1.9 h; EC50 [2]: 18 nM; clearance [6]: 20 mL/min/kg; Vd [7]: 1.9 L/kg; Kp at 1 h [8]: 2.1; Kp at 2 h [9]: 1.3; Kp at 4 h [10]: 2.6; Kp at 0.25 h [11]: 0.8
Cc1ccc(-c2nc(C(=O)NC3CCCCC3)n(C)c2-c2ccc(C)cc2)cc1	900	
O=C(NC1CCCCC1)c1nc(-c2ccc(Cl)cc2Cl)c(-c2ccc(Cl)cc2Cl)o1	70	
CCCCCCNC(=O)c1nc(-c2ccc(Cl)cc2)c(-c2ccc(Cl)cc2)n1C	540	
Cn1c(C(=O)NC2CCCCCC2)nc(-c2ccc(Cl)cc2Cl)c1-c1ccc(Cl)cc1	8	
Cn1c(C(=O)NC2CCCCC2)nc(-c2ccc(Cl)cc2)c1-c1ccc(Cl)cc1Cl	46	
CN(C(=O)c1nc(-c2ccc(Cl)cc2Cl)c(-c2ccc(Cl)cc2)n1C)C1CCCCC1	70	
Cn1c(C(=O)NC2CCCCC2)nc(-c2ccc(Cl)cc2Cl)c1-c1ccc(Cl)cc1Cl	5.2	

Source: ChEMBL document CHEMBL1142014, “Synthesis and activity of 4,5-diarylimidazoles as human CB1 receptor inverse agonists” (Bioorg Med Chem Lett, 2005)
